Values after ≈ are worked out from the molar mass of the structure shown. Active and inactive are the calls of the source. The calls are words filed in the database; no cut-off is given here.
Tests used:
Assay type in all cases: functional, cell-based
MCF7 [1] = test: Antitumor activity against human MCF7 cells after 48 hrs by SRB assay; conditions: MCF7, 48 h
Method in brief: (§1)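 Cells seeded at 10⁴/well and left overnight to attach, then exposed to compound for 48 h at 37 °C, 5% CO₂, in triplicate wells per dose. Cells were fixed and stained with sulforhodamine B in acetic acid, washed four times with 1% acetic acid, and bound dye was extracted with tris–EDTA. Absorbance was read on an ELISA reader. IC50 (50% growth inhibition) was taken from the survival curve.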

MCF7 [2] = test: Antitumor activity against human MCF7 cells assessed as decrease in survival fraction at > 2.5 ug/ml by SRB assay
Method in brief: (§2)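 Monolayers seeded at 10⁴ cells/well were allowed to attach overnight, then treated with compound for 48 h at 37 °C, 5% CO₂, with triplicate wells per dose. Cells were fixed and stained with sulforhodamine B, washed with 1% acetic acid, and dye was solubilised in tris–EDTA before absorbance reading. Surviving fraction was plotted against compound concentration for each cell line.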

HCT-116 [3] = test: Antitumor activity against human HCT116 cells assessed as decrease in survival fraction at 1 ug/ml by SRB assay; method in brief: as §2
HCT-116 [4] = test: Antitumor activity against human HCT116 cells after 48 hrs by SRB assay; conditions: HCT-116, 48 h; method in brief: as §1
HeLa [5] = test: Antitumor activity against human HeLa cells assessed as decrease in survival fraction at 1 ug/ml by SRB assay; method in brief: as §2
MCF7 [6] = test: Antitumor activity against human MCF7 cells assessed as decrease in survival fraction at 1 ug/ml by SRB assay; method in brief: as §2
HeLa [7] = test: Antitumor activity against human HeLa cells after 48 hrs by SRB assay; method in brief: as §1
MCF7 [8] = test: Antitumor activity against human MCF7 cells assessed as decrease in survival fraction at > 1 ug/ml by SRB assay; method in brief: as §2
HepG2 = test: Antitumor activity against human HepG2 cells after 48 hrs by SRB assay; conditions: HepG2, 48 h; method in brief: as §1

SMILES	IC50 (MCF7 [1]) [µg/mL]	Activity (MCF7 [2])	Activity (HCT-116 [3])	IC50 (HCT-116 [4]) [µg/mL]	Activity (HeLa [5])	Activity (MCF7 [6])	IC50 (HeLa [7]) [µg/mL]	Activity (MCF7 [8])	IC50 (HepG2) [µg/mL]
O=C(Nc1ccc(Cl)cc1)c1c(Nc2ccccc2)nn2ccc(-c3ccc4ccccc4c3)nc12	0.74 (≈ 1.51 µM)	Active	Active	0.54 (≈ 1.1 µM)	Active	Active	0.4 (≈ 0.816 µM)	Active	1.88 (≈ 3.84 µM)
N#Cc1ccc(-c2ccc3ccccc3c2)[nH]c1=S	0.34 (≈ 1.3 µM)	Active		0.49 (≈ 1.87 µM)		Active	0.6 (≈ 2.29 µM)	Active	1.01 (≈ 3.85 µM)

From ChEMBL document CHEMBL1153607, “Synthesis and anti-tumor activities of some new pyridines and pyrazolo[1,5-a]pyrimidines” (Eur J Med Chem, 2009)
